The results in this text go back to ChEMBL document CHEMBL1144212, “Design and synthesis of 3-pyrazolyl-thiophene, thieno[2,3-d]pyrimidines as new bioactive and pharmacological activities” (Bioorg Med Chem Lett, 2008).

Series [1] relates to Rattus norvegicus. The series is described as follows: Antiinflammatory activity against carrageenan-induced albino rat hind paw edema model assessed as edema rate at 10 mg/kg, po administered 1 hr before carrageenan challenge measured after 4 hrs. It counts as functional. In short, it runs like this:
(§1)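 Indomethacin reference group: 10 mg/kg orally as an aqueous suspension, 1 h before carrageenin. Albino rats of both sexes were fasted 18 h, five per group. Edema was induced by subplantar 0.1 mL 1% w/v carrageenin in the left hind paw. Paw volume was read by mercury plethysmometer before injection and hourly for 4 h. Edema rate = (Vt − Vo)/Vo.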

Series [2] relates to Rattus norvegicus. Kind of series: Antiinflammatory activity against carrageenan-induced albino rat hind paw edema model assessed as edema rate at 10 mg/kg, po administered 1 hr before carrageenan challenge measured after 1 hr. It counts as functional. In outline:
as §1

Series [3] has as its system Rattus norvegicus. The series is described as follows: Antiinflammatory activity against carrageenan-induced albino rat hind paw edema model assessed as edema rate at 10 mg/kg, po administered 1 hr before carrageenan challenge measured after 3 hrs. The format is functional. In outline: as §1
Series [4] concerns Rattus norvegicus. Kind of series: Antiinflammatory activity against carrageenan-induced albino rat hind paw edema model assessed as edema rate at 10 mg/kg, po administered 1 hr before carrageenan challenge measured after 2 hrs. It counts as functional. In short, it runs like this:
as §1

Another series relates to Fusarium equiseti. The series is described as follows: Antifungal activity against Fusarium equiseti (Corda) Sacc after 48 hrs by poisoned-food technique. The format is functional. More on the design: concentration or dose not given beside the values.
In another series the test system is Bacillus cereus. The series is described as follows: Antibacterial activity against Bacillus cereus BTCC19 after 48 hrs by disc diffusion method. The format is functional. In outline:
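Disc diffusion on nutrient agar. Compounds were dissolved in DMF at 1 mg/mL, applied per disc. Inhibition zones (mm) were read after 48 h at 28 °C. DMF alone was the negative control; ampicillin was the reference.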

For series [5], the system named is Rattus norvegicus. Kind of series: Antiinflammatory activity against carrageenan-induced albino rat hind paw edema model at 15 mg/kg, po administered 1 hr before carrageenan challenge measured after 3 hrs relative to indomethacin. The format is functional.
For series [6], the system named is Rattus norvegicus. The series is described as follows: Antiinflammatory activity against carrageenan-induced albino rat hind paw edema model at 15 mg/kg, po administered 1 hr before carrageenan challenge measured after 4 hrs relative to indomethacin. The format is functional.
The subject of series [7] is Rattus norvegicus. Kind of series: Antiinflammatory activity against carrageenan-induced albino rat hind paw edema model assessed as edema rate at 15 mg/kg, po administered 1 hr before carrageenan challenge measured after 2 hrs. It counts as functional. In short, it runs like this: (§2)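 Albino rats of both sexes were fasted 18 h, five per group. Dosing was 15 mg/kg orally as an aqueous suspension (tween-80/water vehicle), 1 h before subplantar 0.1 mL 1% w/v carrageenin in the left hind paw. Paw volume was measured by mercury plethysmometer before injection, then hourly for 4 h. Edema rate = (Vt − Vo)/Vo.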

In series [8] the test system is Rattus norvegicus. Kind of series: Antiinflammatory activity against carrageenan-induced albino rat hind paw edema model at 15 mg/kg, po administered 1 hr before carrageenan challenge measured after 1 hr relative to indomethacin. The format is functional.
In a further series the test system is Shigella dysenteriae. Kind of series: Antibacterial activity against Shigella dysenteriae AE 14396 after 48 hrs by disc diffusion method. Conditions: read-out: MIC. The format is functional.
In series [9] the test system is Rattus norvegicus. The series is described as follows: Antiinflammatory activity against carrageenan-induced albino rat hind paw edema model assessed as edema rate at 15 mg/kg, po administered 1 hr before carrageenan challenge measured after 4 hrs. The format is functional. In outline: as §2
Series [10] relates to Rattus norvegicus. Kind of series: Antiinflammatory activity against carrageenan-induced albino rat hind paw edema model at 15 mg/kg, po administered 1 hr before carrageenan challenge measured after 2 hrs relative to indomethacin. The format is functional.
The test system of series [11] is Mus musculus. Kind of series: Analgesic activity in Swiss albino mouse at 20 mg/kg, po assessed as reaction time after 90 mins by hot plate method. It counts as functional. In short, it runs like this: (§3)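 Swiss albino mice of both sexes (25–30 g), kept at 22 °C on a 12 h light/dark cycle, in groups of five. Given 20 mg/kg orally as an aqueous suspension; aspirin reference at 20 mg/kg orally. Hot plate at 53 °C. Reaction time (placement to hind-paw licking or jumping) was taken before dosing and at 15, 30, 60 and 90 min; 60 s cut-off.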

In series [12] the test system is Mus musculus. The series is described as follows: Analgesic activity in Swiss albino mouse at 20 mg/kg, po assessed as reaction time after 30 mins by hot plate method. The format is functional. In outline: as §3
Series [13] has as its system Rattus norvegicus. Kind of series: Gastrointestinal toxicity in carrageenan-induced albino rat hind paw edema model assessed as induction of ulcerogenicity at 15 mg/kg, po. It counts as organism-based. More on the design: dose 15 mg/kg, route oral. Conditions: in vivo.
Series [14] deals with Rattus norvegicus. The series is described as follows: Antiinflammatory activity against carrageenan-induced albino rat hind paw edema model assessed as edema rate at 15 mg/kg, po administered 1 hr before carrageenan challenge measured after 1 hr. The format is functional. In short, it runs like this:
as §2

In a further series the test system is Salmonella typhi. The series is described as follows: Antibacterial activity against Salmonella typhi AE 14612 after 48 hrs by disc diffusion method. The format is functional, Salmonella enterica subsp. enterica serovar Typhi. Conditions: Salmonella enterica, read-out: MIC.
Series [15] has as its system Mus musculus. Kind of series: Analgesic activity in Swiss albino mouse at 20 mg/kg, po assessed as reaction time after 60 mins by hot plate method. It counts as functional. In outline:
as §3

Series [16] deals with Rattus norvegicus. Kind of series: Antiinflammatory activity against carrageenan-induced albino rat hind paw edema model assessed as edema rate at 15 mg/kg, po administered 1 hr before carrageenan challenge measured after 3 hrs. It counts as functional. In short, it runs like this:
as §2

As for `COc1ccc2c(c1)c(CC(=O)O)c(C)n2C(=O)c1ccc(Cl)cc1` [INDOMETHACIN], the Activity is -41.12% with Rattus norvegicus [1], -35.48% in the series with Rattus norvegicus [2], -33.33% with Rattus norvegicus [3] and -39.79% with Rattus norvegicus [4].

Compound `CCOC(=O)c1sc(N)c(C(=O)N2NC(=O)CC2=O)c1C` registered an inhibition in the series on Fusarium equiseti of 40%. In addition, the zone of inhibition amounted to 9 mm in the series with Bacillus cereus, 12 µg/mL in the series with Shigella dysenteriae and 15 µg/mL in the series on Salmonella typhi. Besides, the Activity is 65.5% in the series on Rattus norvegicus [5]; 65.27% with Rattus norvegicus [6]; -31.04% in the series on Rattus norvegicus [7]; 74.8% in the series with Rattus norvegicus [8]; -26.84% with Rattus norvegicus [9]; 78.01% with Rattus norvegicus [10]. Also, the Activity is listed as 10.68 s with Mus musculus [11]; 10.22 s in the series with Mus musculus [12]; “Non-toxic” in the series with Rattus norvegicus [13]; -26.54% in the series with Rattus norvegicus [14]; 12.42 s in the series with Mus musculus [15]; -20.9% with Rattus norvegicus [16].
